Measurements published in paper PMC9090800 (RSC Advances, 2018).
≈ marks a conversion by molar mass, not a printed value.

What was measured:
Assay type in all cases: cell-based
[1] = test system: C. albicans (ATCC 90028); test: In vitro anticandidal activity, broth dilution; details: Candida albicans, ATCC90028, 24 h, read-out: IC50 ± S.D, C. albicans
Method in brief: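 Broth dilution followed the NCCLS protocol. Test compound in DMSO was diluted in PBS, then tested at 1000 to 7.8 μg mL−1 in SD broth with about 2.5 × 10^3 cells per mL in 96-well plates. Plates were shaken 24 h at 30 °C, 150 rpm, and read at OD580. IC50 was the concentration halving absorbance versus untreated cells, taken from a log10 concentration versus % inhibition plot. Triplicates were run on separate occasions, with fluconazole as positive control.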

[2] = Hemolytic assay; details: human, human red blood cells (erythrocyte suspension in PBS)
Method in brief: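 Fresh human blood was collected in EDTA and spun 10 min at 2000 rpm. Erythrocytes were washed three times in PBS and made to a 10% (v/v) suspension, then diluted 1:10. Equal volumes of cells and test compound dilution series in PBS were incubated in triplicate for 1 h at 37 °C and re-centrifuged. Supernatant A450 was expressed relative to buffer (0%) and 1% Triton X-100 (100% lysis). Fluconazole was the reference.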

[3] = test system: human embryonic kidney (HEK-293) cells; test: Cytotoxicity by MTT assay; details: HEK-293, 100 μg mL^−1, 24 h
Method in brief: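 HEK-293 cells grown as monolayers in DMEM with 10% FBS, penicillin and streptomycin, 37 °C, 5% CO2, at most 30 passages. Seeded at about 8 × 10^3 cells per well, 24 h before dosing. Test compound (DMSO stock diluted in PBS) given at 10–200 μg mL−1 for 24 h at 37 °C. Serum-free medium, then MTT (5 mg mL−1 in PBS), 4 h. Formazan dissolved in DMSO, A570 read. Triplicate; viability relative to untreated cells.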

SMILES	IC50 [1]	hemolysis at 1 h, 1000 μg mL^−1 [2]	cell viability (MTT) [3]
CCOC(=O)c1nc2ccccc2c(=O)n1Cc1cn(-c2ccccc2)nn1 [Compound 5a, Ethyl 4-oxo-3-((1-phenyl-1H-1,2,3-triazol-4-yl)methyl)-3,4-dihydroquinazoline-2-carboxylate]	228 ± 3.8 µg/mL (≈ 607 µM)		
CCOC(=O)c1nc2ccccc2c(=O)n1Cc1cn(-c2ccccc2Cl)nn1 [Compound 5b, Ethyl 3-((1-(2-chlorophenyl)-1H-1,2,3-triazol-4-yl)methyl)-4-oxo-3,4-dihydroquinazoline-2-carboxylate]	124 ± 18.4 µg/mL (≈ 304 µM)		
CCOC(=O)c1nc2ccccc2c(=O)n1Cc1cn(-c2ccccc2F)nn1 [Compound 5c, Ethyl 3-((1-(2-fluorophenyl)-1H-1,2,3-triazol-4-yl)methyl)-4-oxo-3,4-dihydroquinazoline-2-carboxylate]	110 ± 4.8 µg/mL (≈ 279 µM)		
CCOC(=O)c1nc2ccccc2c(=O)n1Cc1cn(-c2ccccc2C)nn1 [Compound 5d, Ethyl 4-oxo-3-((1-o-tolyl-1H-1,2,3-triazol-4-yl)methyl)-3,4-dihydroquinazoline-2-carboxylate]	297 ± 5.9 µg/mL (≈ 763 µM)		
CCOC(=O)c1nc2ccccc2c(=O)n1Cc1cn(-c2ccccc2OC)nn1 [Compound 5e, Ethyl 3-((1-(2-methoxyphenyl)-1H-1,2,3-triazol-4-yl)methyl)-4-oxo-3,4-dihydroquinazoline-2-carboxylate]	18.6 ± 3.4 µg/mL (≈ 45.9 µM)	< 20%	no significant decrease in cell viability
CCOC(=O)c1nc2ccccc2c(=O)n1Cc1cn(-c2ccccc2[N+](=O)[O-])nn1 [Compound 5f, Ethyl 3-((1-(2-nitrophenyl)-1H-1,2,3-triazol-4-yl)methyl)-4-oxo-3,4-dihydroquinazoline-2-carboxylate]	269 ± 5.5 µg/mL (≈ 641 µM)		
CCOC(=O)c1nc2ccccc2c(=O)n1Cc1cn(-c2cccc(F)c2)nn1 [Compound 5h, Ethyl 3-((1-(3-fluorophenyl)-1H-1,2,3-triazol-4-yl)methyl)-4-oxo-3,4-dihydroquinazoline-2-carboxylate]	510 ± 6.4 µg/mL (≈ 1300 µM)		
CCOC(=O)c1nc2ccccc2c(=O)n1Cc1cn(-c2cccc(C)c2)nn1 [Compound 5i, Ethyl 4-oxo-3-((1-m-tolyl-1H-1,2,3-triazol-4-yl)methyl)-3,4-dihydroquinazoline-2-carboxylate]	353 ± 11.1 µg/mL (≈ 905 µM)		
CCOC(=O)c1nc2ccccc2c(=O)n1Cc1cn(-c2cccc(OC)c2)nn1 [Compound 5j, Ethyl 3-((1-(3-methoxyphenyl)-1H-1,2,3-triazol-4-yl)methyl)-4-oxo-3,4-dihydroquinazoline-2-carboxylate]	340 ± 7.4 µg/mL (≈ 840 µM)		
CCOC(=O)c1nc2ccccc2c(=O)n1Cc1cn(-c2cccc([N+](=O)[O-])c2)nn1 [Compound 5k, Ethyl 3-((1-(3-nitrophenyl)-1H-1,2,3-triazol-4-yl)methyl)-4-oxo-3,4-dihydroquinazoline-2-carboxylate]	143 ± 2.5 µg/mL (≈ 339 µM)		
CCOC(=O)c1nc2ccccc2c(=O)n1Cc1cn(-c2ccc(Cl)cc2)nn1 [Compound 5l, Ethyl 3-((1-(4-chlorophenyl)-1H-1,2,3-triazol-4-yl)methyl)-4-oxo-3,4-dihydroquinazoline-2-carboxylate]	216 ± 3.5 µg/mL (≈ 526 µM)		
CCOC(=O)c1nc2ccccc2c(=O)n1Cc1cn(-c2ccc(F)cc2)nn1 [Compound 5m, Ethyl 3-((1-(4-fluorophenyl)-1H-1,2,3-triazol-4-yl)methyl)-4-oxo-3,4-dihydroquinazoline-2-carboxylate]	209 ± 6.5 µg/mL (≈ 532 µM)		
CCOC(=O)c1nc2ccccc2c(=O)n1Cc1cn(-c2ccc(OC)cc2)nn1 [Compound 5o, Ethyl 3-((1-(4-methoxyphenyl)-1H-1,2,3-triazol-4-yl)methyl)-4-oxo-3,4-dihydroquinazoline-2-carboxylate]	394.3 ± 1.7 µg/mL (≈ 973 µM)		
CCOC(=O)c1nc2ccccc2c(=O)n1Cc1cn(-c2ccc([N+](=O)[O-])cc2)nn1 [Compound 5p, Ethyl 3-((1-(4-nitrophenyl)-1H-1,2,3-triazol-4-yl)methyl)-4-oxo-3,4-dihydroquinazoline-2-carboxylate]	151 ± 15.7 µg/mL (≈ 360 µM)		
CCOC(=O)c1nc2ccccc2c(=O)n1Cc1cn(-c2ccc(C(=O)O)cc2)nn1 [Compound 5q, 4-(4-((2-(ethoxycarbonyl)-4-oxoquinazolin-3(4H)-yl)methyl)-1H-1,2,3-triazol-1-yl)benzoic acid]	342 ± 5.7 µg/mL (≈ 816 µM)		
OC(Cn1cncn1)(Cn1cncn1)c1ccc(F)cc1F [FLC, fluconazole, reference compound]	15.6 ± 2.2 µg/mL (≈ 50.9 µM)	78.1%	

The next lines start with results.

IC50 [1]	SMILES	hemolysis at 1 h, 1000 μg mL^−1 [2]	cell viability (MTT) [3]
119 ± 7.6 µg/mL (≈ 342 µM)	O=C(O)c1nc2ccccc2c(=O)n1Cc1cn(-c2ccccc2)nn1 [Compound 6a, 4-Oxo-3-((1-phenyl-1H-1,2,3-triazol-4-yl)methyl)-3,4-dihydroquinazoline-2-carboxylic acid]		
169 ± 3.4 µg/mL (≈ 442 µM)	O=C(O)c1nc2ccccc2c(=O)n1Cc1cn(-c2ccccc2Cl)nn1 [Compound 6b, 3-((1-(2-Chlorophenyl)-1H-1,2,3-triazol-4-yl)methyl)-4-oxo-3,4-dihydroquinazoline-2-carboxylic acid]		
101 ± 3.7 µg/mL (≈ 276 µM)	O=C(O)c1nc2ccccc2c(=O)n1Cc1cn(-c2ccccc2F)nn1 [Compound 6c, 3-((1-(2-Fluorophenyl)-1H-1,2,3-triazol-4-yl)methyl)-4-oxo-3,4-dihydroquinazoline-2-carboxylic acid]	< 20%	no significant decrease in cell viability
131 ± 4.3 µg/mL (≈ 363 µM)	Cc1ccccc1-n1cc(Cn2c(C(=O)O)nc3ccccc3c2=O)nn1 [Compound 6d, 4-Oxo-3-((1-o-tolyl-1H-1,2,3-triazol-4-yl)methyl)-3,4-dihydroquinazoline-2-carboxylic acid]		
48.2 ± 3.2 µg/mL (≈ 128 µM)	COc1ccccc1-n1cc(Cn2c(C(=O)O)nc3ccccc3c2=O)nn1 [Compound 6e, 3-((1-(2-Methoxyphenyl)-1H-1,2,3-triazol-4-yl)methyl)-4-oxo-3,4-dihydroquinazoline-2-carboxylic acid]	< 20%	no significant decrease in cell viability
701 ± 23.6 µg/mL (≈ 1790 µM)	O=C(O)c1nc2ccccc2c(=O)n1Cc1cn(-c2ccccc2[N+](=O)[O-])nn1 [Compound 6f, 3-((1-(2-Nitrophenyl)-1H-1,2,3-triazol-4-yl)methyl)-4-oxo-3,4-dihydroquinazoline-2-carboxylic acid]		
100 ± 4 µg/mL (≈ 263 µM)	O=C(O)c1nc2ccccc2c(=O)n1Cc1cn(-c2cccc(Cl)c2)nn1 [Compound 6g, 3-((1-(3-Chlorophenyl)-1H-1,2,3-triazol-4-yl)methyl)-4-oxo-3,4-dihydroquinazoline-2-carboxylic acid]		
135 ± 2.4 µg/mL (≈ 369 µM)	O=C(O)c1nc2ccccc2c(=O)n1Cc1cn(-c2cccc(F)c2)nn1 [Compound 6h, 3-((1-(3-Fluorophenyl)-1H-1,2,3-triazol-4-yl)methyl)-4-oxo-3,4-dihydroquinazoline-2-carboxylic acid]		
133 ± 4.2 µg/mL (≈ 369 µM)	Cc1cccc(-n2cc(Cn3c(C(=O)O)nc4ccccc4c3=O)nn2)c1 [Compound 6i, 4-Oxo-3-((1-m-tolyl-1H-1,2,3-triazol-4-yl)methyl)-3,4-dihydroquinazoline-2-carboxylic acid]		
214 ± 11 µg/mL (≈ 568 µM)	COc1cccc(-n2cc(Cn3c(C(=O)O)nc4ccccc4c3=O)nn2)c1 [Compound 6j, 3-((1-(3-Methoxyphenyl)-1H-1,2,3-triazol-4-yl)methyl)-4-oxo-3,4-dihydroquinazoline-2-carboxylic acid]		
701 ± 23.6 µg/mL (≈ 1790 µM)	O=C(O)c1nc2ccccc2c(=O)n1Cc1cn(-c2cccc([N+](=O)[O-])c2)nn1 [Compound 6k, 3-((1-(3-Nitrophenyl)-1H-1,2,3-triazol-4-yl)methyl)-4-oxo-3,4-dihydroquinazoline-2-carboxylic acid]		
221 ± 11.2 µg/mL (≈ 579 µM)	O=C(O)c1nc2ccccc2c(=O)n1Cc1cn(-c2ccc(Cl)cc2)nn1 [Compound 6l, 3-((1-(4-Chlorophenyl)-1H-1,2,3-triazol-4-yl)methyl)-4-oxo-3,4-dihydroquinazoline-2-carboxylic acid]		
172 ± 5.3 µg/mL (≈ 471 µM)	O=C(O)c1nc2ccccc2c(=O)n1Cc1cn(-c2ccc(F)cc2)nn1 [Compound 6m, 3-((1-(4-Fluorophenyl)-1H-1,2,3-triazol-4-yl)methyl)-4-oxo-3,4-dihydroquinazoline-2-carboxylic acid]		
125 ± 5.9 µg/mL (≈ 331 µM)	COc1ccc(-n2cc(Cn3c(C(=O)O)nc4ccccc4c3=O)nn2)cc1 [Compound 6o, 3-((1-(4-Methoxyphenyl)-1H-1,2,3-triazol-4-yl)methyl)-4-oxo-3,4-dihydroquinazoline-2-carboxylic acid]		
789 ± 16.4 µg/mL (≈ 2010 µM)	O=C(O)c1nc2ccccc2c(=O)n1Cc1cn(-c2ccc([N+](=O)[O-])cc2)nn1 [Compound 6p, 3-((1-(4-Nitrophenyl)-1H-1,2,3-triazol-4-yl)methyl)-4-oxo-3,4-dihydroquinazoline-2-carboxylic acid]		
916 ± 15.5 µg/mL (≈ 2340 µM)	O=C(O)c1ccc(-n2cc(Cn3c(C(=O)O)nc4ccccc4c3=O)nn2)cc1 [Compound 6q, 3-((1-(4-Carboxyphenyl)-1H-1,2,3-triazol-4-yl)methyl)-4-oxo-3,4-dihydroquinazoline-2-carboxylic acid]		
